The record followed here is the RNAGym collection of RNA variant scans (doi:10.1126/science.aae0568).

First the molecules themselves.
B1: tRNA (parent)
chain: GUUCCGUUGGCGUAAUGGUAACGCGUCUCCCUCCUAAGGAGAAGACUGCGGGUUCGAGUCCCGUACGGAACG

Variants at the floor of the assay were thinned out. A value given as a limit tells only on which side of the number the result lay.

In this data set the parent is B1. In words: yeast fitness relative to wild type (ratio to wild type); higher = fitter; tRNA-Arg(CCU), competitive growth, 37 C, YPD. In short, it runs like this:
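Gene amplicons from the start population and from each of six end populations were read by 100-nucleotide paired-end sequencing. Those end populations came from pooled Saccharomyces cerevisiae strains carrying tRNA-Arg(CCU) gene variants at the native locus, competed in YPD at 37°C for 24 hours. Fitness relative to wild type was worked out from changes in genotype frequencies. Genotypes needed ≥ 100 starting reads, and estimates < 0.5 were set to 0.5.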
On to GCUCCGUUGGCGUAUUGGUAACGCGUCUCCCUCAUAAGCCGAAGACUGCGGGUUCCAGUCGGGUACGCAACG, for which the yeast fitness was ≤ 0.5. As to GUUCCGUUGGCGUAAUGGUAACGCGUAUCCCUCCUAAGGAGAAGAUUGCGGAUUCGAGUCCCGUACGGAACG, the yeast fitness was 0.644. With GUUCCGUUGGCGUAAUGGUGACGCGUCUCCCUCCUAAGGAGAAGACUGCGGGUUCGAGUCCAGUACGGAACG the figure was 0.715. Next, GUACCGUUGGCGUAAUGGUAACGCAUCUCCCUCCUAAGGAGAAGACUGGGGGUUCGAGUCCCGUGCGGUACG: ≤ 0.5. Regarding GUUCCGUUGGCGUAAUGGUAACGCGUCUCCCUCCUAAGGAGAAGACUGCGGGUUCGGGUCCCAUACGGAACG, the yeast fitness is 0.879. On to GUUCCGUUGGCGUAAUGGUAACGCGUCUCCCUCCUAAGGCGAAGGCUGCGGGUUCGAGACCCGUACGGAACG, for which the yeast fitness worked out at 0.573. Regarding GUUCCGUUAGCGUAAUGGUAACGCGUCUCCCUCCUAAGGAGAAGAAUGCGGGUUCGAGUCACGUACGGAACG, the yeast fitness worked out at 0.53.

Turning to GUUCCGUUGGCGUAAUGGUAUCGGGUCUCCCUCCUAAGGAGAAGACAGCGGGUUCGAGUCCCGUACGGAACG, the yeast fitness is ≤ 0.5.

GUUCCGCCGGCGUAAUGGUAACGCGUCUCCCUCCUAAGGAGAAGACUGCGGGUUCGAGUCCCGUACGGAACG: the yeast fitness came out at 0.976. In the case of GUUCCGUUGGCCUAAUGGUAAGACGUCUCCCUCCUACGGAGACGACUGCGGGUUCGAGUCCCGUUCGGAACG, the yeast fitness was ≤ 0.5.

Turning to GGUCCGUUGGCGUAAUAGUAACGCGUCUCCCUGCUAAGCAGAAGACUGCGGGUUUGAGUCCCGUACGGAACG, the yeast fitness was ≤ 0.5. Consider GUUCCGUUGGUGUAAUGGUAACGCGUCUCCCACCUAAGGAGAAGACUGCAAGUUCCAGUCGCGUACGGAACG, for which the yeast fitness was ≤ 0.5. In the case of GUUCCGUUGGCGUAAUGGUGACGCGUCUCCCUCCUCAGGAGAAGACUGCGGGUUCGAGUCCCGUACGGAACG, the yeast fitness was 0.596. As for GUUCUGUUGGAGUAAUGGUAACGCGUCUCCCUCCUAAGGAGAAGACUGCGGGUCCGAGUCCCAUACGGAACG, the yeast fitness is ≤ 0.5.

On to GUUCCGUUGGCGUAAUGGUAAGGCGUCUCCCUCCUAAGGAGAUGACUGCGGGUCCGAGUCCUGUACGGAACG, for which the yeast fitness is ≤ 0.5. Turning to GUUCCGUUGGCGUAAUGGUAACGCCUCUCCCUCCUAAGGAGAAGACUGCGGGUUCGAGUCCCCUACGGAACG, the yeast fitness came to 0.716. Regarding GUUCCGUUGGCGUAAUGGUAAUGCGUCUCCCUCCUAAGCAGAAGACUGCGGGUUCGAGUCCUGUACGGAACG, the yeast fitness was 0.51. GUUCCGUUGGCGUAAUGGUAACGCGUGUCUCUCCUAAGCUGAACACAACGGGCUCGAGUACCGUACGGAACG: the yeast fitness was ≤ 0.5. Next, GUUCCGUUGGCGUAAUGGUAGCGCGUCUCCCUCCUAAGGAGAAGACUGCGGAUUCGGGUCCCGUAGGGAACG: ≤ 0.5; GUUCCGUUGGCGUAAUGGUAACGCGUCUGCGUCCUAAGGAGAAGACUGCGGGUUCGAGUCCCGUACGGAACG: 0.695; GUUCCGACGGCGUAAUGGUAACACGUCUCCCUCCUAAGGAGAAGACUGCGGGUUCCAGUCCCGUAGGGAACG: 0.677.

For the variant GUUCGGUUGGCGUAAUGGUUGGGCGUCUCCCUCCAAAGGAGAAAACUGCGGGUUUGAGUGCCGAACAGAACG, the yeast fitness was 0.649. As to GUUCCGUUGGCGUAAUGGUAACGCGUCUGCCUCCUAAGGAGAAGACUACGGGUUCGAGUCCCGUACGGAUCG, the yeast fitness is ≤ 0.5. As to GUUCCGUUGGCGUAAUGGUAACGCGUCUCCCCCCUAAGGAGAAGACUGCGGGUUUGGGUCCCGUACGGAACG, the yeast fitness worked out at 0.555. As for GUUCCGUUGGCGUAAUGGUAACUCGUCUCCCUCCUAAGGAGAAGACUGCGGGUUCGGGUCCCGUACGGAACG, the yeast fitness was 0.665. With GUUUCGUUGGCGUAAUGGUAACGCGUCACUCUCCUAAGGAGAAGACUGCGGGUUCGGGUCCCGUACGGAACG, the yeast fitness stood at 0.547. Turning to GUUCCGUUGGCGUAAUGGUAUCGCGUCUCCCUCCUAAGGAAAAGACUGCGGGUUCGAGUCCCGUACGGAACG, the yeast fitness stood at 0.727. On to GAUCCAUUGGGGUAAUGGUAACGCGUCUCCCUCCUAAGGAGAAGACUGUGGGUUCGACUCCCGUACGUAACG, for which the yeast fitness was ≤ 0.5. As for GUUCCGUUGGCGUAAUGGUAAUGCGUCUCCCUCCUCAGGAGAAGACUGUGGGUUCGAGUCCCGUGCGGAACG, the yeast fitness was determined as 0.528. Consider GUUCCGUUGGCGUAAUGGUGACAGGUCUCCCUCCUAAGGAGAAGACUGCGGGUUCGAGUCCCGUACGGAACG, for which the yeast fitness was ≤ 0.5. Next, GUUGCGUUGGGGUAAUGGUAAUGCGUCUCCCUCCUAAGGAGAAGAGUGCGGGUUCGAGUCCCGUACGGAACG: ≤ 0.5; GUUCCGUUGGCGUGAUGGUAACGCGUCUCCCUCCCAAGGAGAAGACUGCGGGUUCGAGUCCGGUGCGGAACG: 0.635. For the variant GUUCCGUUGGCGUAAUGGUAACGCGUCUCCCUCCUAAGGAGAUGACUGCGGGUACGCGUCCCGUACGGAACG, the yeast fitness worked out at 0.533.

Turning to GUUCCAUUGGCGUAAUGGUAACGCGUGUCCCUCCUAAGGAGAAGACUGCGGGUUCGAGUCCCGUCCGGAACG, the yeast fitness came to 0.562. GUUCCGAUGGCGUAAUGGUAACGCGUCUGCCCCCUAAAGAGAAGACUGCGGGUUCGAGUCCCGUACGGAACG: the yeast fitness was ≤ 0.5. Next, GUUCCGUUGGCGUAGUGGUUACGCGUCUCCCUCCUAAGGAGAAGACUGCGGGUUCGAGUCCCAUACGGAACG: 0.603; GUUCCGUUGGCGUAAUGGUGACGCGUCUCCCUCCCGAGGAGAAGACUGCGGGUUCGAGUCCCGUACGGAACG: 0.727.

In the case of GUUCCGUUGGCGUAAUGGUAACGCGUCUCCAUCCUAAGGAGAAGACUGCAGGUUCGAGUCCCGUACGGAACG, the yeast fitness was found to be 0.791. Next, GUUCCGUUGGCGUAAUGGUAACGCGUCUCCCUCCUAAGGUGAAGACUGCGGGUUCGAGUCCCGUACCGAACG: 0.755; GUUCCGUUGACGUAAUGGUAACGCAUCUGCUUCCUAAGGAGAAGACUGCGGGUUCGAGUCCCGUACGGAACG: ≤ 0.5. With GUUCCCUUGGCGUAAUGGUAACGCGUCUCCCUCCUGAGGAGAAGACUGCGGGUUCGAGUCCCGUACGGAACG the figure was 0.875; with GUUCCGUAGGCGUAAUGGUAACGCGUCUCCCUCCUAAGGGGAAGACUGGGGGUAAGAGUCCCGUACGGAACG, ≤ 0.5.

On to GUACCGUUGGCAUAAUGGUAACGUGUCUCCCUCCUAAGGAGAAGUCUGCGGGUUCGAGUCCCGCACGGAACG, for which the yeast fitness was ≤ 0.5. On to GUUCCGUUGGCGAAAUGGUAACGCGUCUCCCUCCUAAGGAGAAGACAGCGGGUUCGAGUACCGUACGGAACG, for which the yeast fitness amounted to 0.58.

In the case of GUUCCGUUGGCGUAAUGGUAACGCGUCUCCCUCCUAAGGAGUAGACUGCGGGUUCGAGUCCAGUUCGGAACG, the yeast fitness was 0.604.

In the case of GUUCCGUAGGCGUAAUAGUAACGCGUCUCCCACCUAAGGAGAGGACUGCGGGUUCGAGUCCCGUACGGAACG, the yeast fitness was ≤ 0.5. For the variant GUUGCGUUGGCGUAAUGCUAACGCGUCUCCCUCCUAAGGAGAAGACUGCGGGUUCGAGUCCCGUACGGACCG, the yeast fitness amounted to 0.508.

With GUUCCAUUGGCGGAAUGGUAACGCGUCGCCCUCCUAAGGAGAAGACUGCGGGUUCGAGUCCCGUACGGAACG, the yeast fitness stood at 0.511. With GUUCCGUUAGCGUAUUGGUAACGCGUCUCCCUCCUAAGGAGAAGUCUGCGGGUUCGAGUCCCGUACGGAACG the figure was 0.533; with GUUCCGUUGGCGUAAUAGUAACGCGUCUCCCUCCUAAGGUGCAGACUGAGGGUUCGAGUCCCGUAAGGAACG, ≤ 0.5; with GUUCCGUUGGCGUAAUGGUAACGCGUCUCCCUCCUAAGGAGAAGACUGCGGGUUCGAGUCCCCUACUGAACG, 0.677. For the variant GUUCCGUUGGCGUAAUGGUAACGCGUCUCACUCCUAAGGAGAAGACUGCGGCUUCGAGUCCCGUACGGCACG, the yeast fitness was ≤ 0.5. With GUUCCGUUGGCGUAAUGGUAACCCGUCUGCCUCCUAAGGAGAUGACUGCAGGUUCGAGUCCCGUACGGAACG, the yeast fitness was 0.702. Next, GUUCCGUUGGCGUAAUGAUAACGCGUCUUCCUCCUAAGGAGAAGACUGCGGCUUCGAGUCCCGUACGGAACG: ≤ 0.5; GUUACGUUGGCGAAAUGGUAACGCGUCUCACCCCUAAGGAGAAGACUGCGGGUUCGAGUCGCGUACGCAACG: ≤ 0.5; GUUCCGUUGGCGUAAUGGUAACGCGUCUCCCUCCUAAGGAGUAGAGUGCGGGUUCGAGUCCCGUACGGAACG: 1.12. As for GUUCCGUUGGCGUAAUGGUAACGCGUAUCCCUCCUAAGGAGAAGACUGCGGGUUCGAGUCCCAUACGGAACG, the yeast fitness amounted to 0.88. GUUCUGUUGGCGUAAUGGUAACGCGUGUCCCUGCUAAGGACAAGACUGCGGGUUCGAGUCACGUACGGAACG: the yeast fitness was ≤ 0.5.

GUUACGUUGGCGUUAUGGUCACGCGUCGCCCUCCUAAGGAGAAGACUGCGGGUUCGAGUCCCAUACGGAACG: the yeast fitness amounted to 0.562. For the variant GUUCCGUUGGCGUAAAGUUAACGCGUCUCCCUCCUACGGAGAAGACUGCGGGUUCGAGUACCGUACGGAGCG, the yeast fitness is ≤ 0.5. With GUUCCGUUAGCGUAAUCGUAACGCGUCUCCCUCCUAAGGAGAAGACUGGGGGUUCGAGUCCCGUACGGAACG, the yeast fitness was ≤ 0.5. In the case of GUUCCGUUGGCGUUAUGGUGACGCGUCUCCCUCCUAAGGAGAAGACUGCGGGUUCGAGUCCCGUACGGAACG, the yeast fitness is 0.749. For GUUCCGUUGGCGUAAUGGUAACGUAUCUCUCUCCUAAGGAGAAGAAUGCGGGUUGGAGUACCGUACGGAACG, the yeast fitness was ≤ 0.5. In the case of GUUCCGUUGGCGUAAUGGUAAUGCGUCUCCCUUCUAAGGAGUAGACUGCGGCUUCGCGUCCCGUCCGGAACG, the yeast fitness is ≤ 0.5. Next, GUUCCGUUGGCGUAAUGGUAACGCGUCUCCCUCCUAAGGAGAAGACUCCGCGAUCGAGUCCCGUAAGGAACG: ≤ 0.5; GUUCCGUUGGCGUAAUGGUAACGCGACUCCCUCCUACGGAGAAGACUGCGGGUUCGAGUCACGUACGGAACG: ≤ 0.5. Turning to GUUCCGUUCGCGUAAUGGUAACGCGUAUCCCUCCUAAGGAGAAGACUGCGGGUUCGAGUCCCGUACGGAACG, the yeast fitness worked out at 0.732.

In the case of GUUCCGUUGGCGUAAUAGUAACGGGUGUCCCUCCUAAGGAGAAGACUGCGGGUUCGAGCCCCGUACGGUACG, the yeast fitness is ≤ 0.5. Turning to GUUCCGUUGGCGUACUGGUAACGCGUCUCCGUGCUAAGGAGAAGACUGCGGGUUCGAGUCCCGUACGGAACG, the yeast fitness was ≤ 0.5.

Take GUUCCGUUGGCGUAAUGGUAACGUGUCUCCCUCCUAAGGAGAACACUGCGGGUUCGAGUCCUGUACGGAACG: the yeast fitness came to 0.784. Next, GUUUCGUUGACAUAAUGGUAACGCGUCUCCCUCCUAAGGAGUAGACUGCGGGUUCGAGUCCCGUACGGAACG: ≤ 0.5; GUUCCGUUGGUGUAAUGGUAACGCGUCUCCCUCCUACGGAGAAGCCUGCGGGUUCGAGUCCCGUACGGAACG: 0.576; GUUCCGUUGGCGUAAUGGUAACGCGUCUCCCUCCUAAGGAGAAGACUGCGGGUCCGAGUUCCGUACGGAACG: 0.546. For GUUCCGUUGGCGCAAUGGUAACGCGUCUCCCUCCUAAGGAGAAGGCUGCGGGUUCGAGUCGCGUACGGAACG, the yeast fitness was ≤ 0.5. Take GUUCCGUUGGCGUAAUGGUUACGCGUCUCCCUCCAAAGGAGAACACUGCGGGUUCGAGUCCCGUACGGAACG: the yeast fitness was ≤ 0.5.
